For orientation: inhibition means the relative decrease from the control value, in per cent.

Data on 14 molecules can be found in PubChem BioAssay.

The nature of test [1]: inhibitors of TNFa-induced NFkB p65 translocation, primary screen, imaging, HUVEC, MLSMR starter and 10KST1 sets (AID 438).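 For inhibition: signal is the nuclear over cytoplasmic p65 intensity ratio per well.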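 Note: compound added about 3h40 before a 20 min TNFalpha stimulation.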 The conditions noted are these: HUVEC TNFa-induced p65 nuclear translocation; cell count: measured here: nuclei count (cytotoxicity indicator), at 2.08 µM; inhibition: at 2 µM, stronger effect = higher value, 0% TNFa-plus-vehicle, 100% no-TNFa wells.
The nature of test [2]: inhibitors of mutant huntingtin aggregation, primary screen, imaging, exon1htt(103Q)mCFP cells, high-content imaging (AID 483;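 active = visual image review flags a hit and inhibition of aggregation exceeds 20%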;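 note: compound exposure lasted 3 days before fixation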;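 for nuclei count: percent of the per-plate median nuclei count of sample wells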). The conditions noted are these: exon1htt(103Q)mCFP cell line, aggregate imaging, at 2 µM; inhibition of aggregation: stronger effect = higher value; nuclei count: measured here: cell count, toxicity.
Test [3] can be described thus: inhibitors of E-selectin induction by TNFa, primary screen, imaging, HUVEC, immunofluorescence, MLSMR starter and 10KST1 sets (AID 487;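 active = visually confirmed hit in the image check and inhibition above 20%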;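 for inhibition: signal is fraction of cell area covered by stained E-selectin grains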;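 for nuclei count: 100% = median nuclei count of all wells on the same plate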). The conditions noted are these: HUVEC TNFalpha-induced E-selectin immunofluorescence imaging, at 2 µM; inhibition: stronger effect = higher value; nuclei count: measured here: cell number, toxicity.
For test [4], the target named is Voltage-gated potassium channel subunit beta-2 (Rattus norvegicus) (UniProt P62483). As to the kind of experiment: KvBeta enzyme negative modulators, primary screen, biochemical, NADPH fluorescence (AID 622;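 active = fluorescence slope higher than the sample average by over 3 SD, cut at about -0.22 in these data, passing the limit was not always enough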;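 note: slope of raw intensity against log time taken from 70 to 1610 s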). The conditions noted are these: recombinant KvBeta, 4-cyanobenzaldehyde reduction, at 10 µM, stronger effect = higher value.
For test [5] the target is unchanged. As to the kind of experiment: KvBeta positive modulators, primary screen, biochemical, NADPH fluorescence (AID 623;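 active = NADPH fluorescence slope more negative than the mean of all samples by about 3 SD, 99.7% confidence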;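 note: fluorescence intensity change per second fitted from 20 to 320 s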). The conditions noted are these: Recombinant KvBeta, NADPH fluorescence decrease slope, 10 min; at 10 µM; stronger effect = lower value.
Test [6] addresses Muscarinic acetylcholine receptor M4 (Homo sapiens) (UniProt P08173). Put plainly: compounds altering M4/GIRK thallium flux, either direction, primary screen, M4 allosteric agonist project, cell-based, HEK293 M4/GIRK, BTC-AM (AID 625;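 active = fluorescence slope after compound addition differing from the mean of all tested samples at 99.7% confidence, mostly higher but some lower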;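 note: thallium influx through GIRK channels coupled to M4 in HEK293 cells with BTC-AM dye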). The following applies: at 10 µM, actives lie on both sides. The essentials:
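Assay system: HEK293 cells with M4 receptor and GIRK channels / Controls: carbachol and DMSO controls / Schedule: 1 h dye loading, 2 min kinetic read / Technique: kinetic fluorescence with BTC-AM dye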

Test [7] in a line: inhibitors of Sendai virus-induced IRF3 signaling, primary screen, TLR/RLR signaling modifier project, cell-based, Sendai virus stimulus, luciferase, 10K MLSCN set (AID 602276;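 active = inhibition at or above 50% at 10 µM; inactive = inhibition below 50%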;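 note: firefly luciferase from ISG56 promoter only with Renilla not read in this screen; 0% = Sendai virus plus DMSO and 100% = medium plus DMSO without virus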). The conditions noted are these: HEK293 RL24 IRF3 luciferase reporter, at 10 µM, stronger effect = higher value. On the technique in general: A reporter such as luciferase makes a cellular process visible.
A short description of test [8]: inhibitors of poly I:C-induced TLR3 signaling, primary screen, cell-based, poly I:C stimulus, luciferase, 10K MLSCN set (AID 602277;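 active = inhibition of the reporter signal at or above 50%; inactive = inhibition below 50%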). The following applies: HEK293-TLR3 RL24 IRF3 luciferase reporter, at 10 µM, stronger effect = higher value.

Activity calls are given as the source filed them.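 Rule for the calls, unless noted: active = inhibition above 20% together with a positive visual image hit; inconclusive = visual image hit but inhibition not above 20%; inactive = no visual image hit.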

Sequence of Voltage-gated potassium channel subunit beta-2 (Rattus norvegicus) (P62483 whole entry, looked up): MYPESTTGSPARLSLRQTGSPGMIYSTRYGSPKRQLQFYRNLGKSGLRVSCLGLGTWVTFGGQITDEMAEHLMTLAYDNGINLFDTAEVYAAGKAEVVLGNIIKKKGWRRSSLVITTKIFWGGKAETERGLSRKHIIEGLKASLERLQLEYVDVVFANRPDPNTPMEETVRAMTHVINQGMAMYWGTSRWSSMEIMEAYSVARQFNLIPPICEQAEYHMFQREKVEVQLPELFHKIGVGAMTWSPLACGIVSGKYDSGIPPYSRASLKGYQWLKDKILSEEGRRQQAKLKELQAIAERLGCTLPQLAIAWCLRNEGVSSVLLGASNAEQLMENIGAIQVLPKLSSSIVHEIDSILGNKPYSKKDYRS
Sequence of Muscarinic acetylcholine receptor M4 (Homo sapiens) (P08173 whole entry, looked up): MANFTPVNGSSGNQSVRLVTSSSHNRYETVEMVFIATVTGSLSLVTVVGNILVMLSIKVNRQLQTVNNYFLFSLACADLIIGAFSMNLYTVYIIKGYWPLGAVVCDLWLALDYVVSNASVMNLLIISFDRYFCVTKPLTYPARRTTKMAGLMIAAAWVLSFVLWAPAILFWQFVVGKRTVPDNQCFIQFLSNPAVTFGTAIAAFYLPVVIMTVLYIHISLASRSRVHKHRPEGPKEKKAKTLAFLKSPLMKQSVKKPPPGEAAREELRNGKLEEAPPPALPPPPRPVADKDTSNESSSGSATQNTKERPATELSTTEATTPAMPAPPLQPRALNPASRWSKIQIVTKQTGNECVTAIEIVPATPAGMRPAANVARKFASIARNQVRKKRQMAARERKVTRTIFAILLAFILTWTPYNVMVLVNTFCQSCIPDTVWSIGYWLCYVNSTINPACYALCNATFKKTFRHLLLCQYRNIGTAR

As to `O=C(C1CCC1)N1CCc2cc(S(=O)(=O)Nc3ccc4c(c3)OCO4)ccc21`, in test [1], the cell count was 606. For the same molecule, the inhibition was 10.1% (inactive) in test [1], 3.5% (inactive) in test [3], 7.48% (inactive) in test [7] and 13.6% (inactive) in test [8]. In test [2], the inhibition of aggregation was 18.8% (inactive). Also, the figures for the nuclei count in test [2] and in test [3] were 92% and 137%, respectively. Further, the fluorescence slope in test [4] was -0.391 (inactive); in test [6] it was 0.0066 (inactive). Further, the NADPH fluorescence slope in test [5] was -6.2e-05 (inactive).
As for `O=C(NCc1ccccn1)c1ccc2nc(-c3ccco3)c(-c3ccco3)nc2c1`, in test [1], the cell count came to 626. The inhibition was -27.2% (inactive) in test [1], -147% (inactive) in test [3], 10.9% (inactive) in test [7] and 3.28% (inactive) in test [8]. Moreover, the inhibition of aggregation in test [2] was -52.7% (inactive). For the same molecule, the nuclei count turned out to be 82.3% in test [2] and 103% in test [3]. Also, the fluorescence slope in test [4] is -0.504 (inactive); in test [6], 0.00242 (inactive). Besides, in test [5], the NADPH fluorescence slope was -2.5e-05 (inactive).
`Cc1ccc2[nH]c(=O)c(CN(CCCO)S(=O)(=O)c3c(C)ccc4nsnc34)cc2c1`: the cell count in test [1] stood at 334. Moreover, the inhibition in test [1] is -2.5% (inactive); in test [3] it was -54.5% (inactive); in test [7] it was 11.1% (inactive); in test [8], 29.7% (inactive). Besides, the inhibition of aggregation in test [2] is -11.4% (inactive). Besides, the nuclei count was determined as 103% in test [2] and 120% in test [3]. Further, the fluorescence slope in test [4] was -0.459 (inactive); in test [6], 0.00552 (inactive). The NADPH fluorescence slope in test [5] was -3e-05 (inactive).
As for `CCOC(=O)C1=C(C)NC(=O)C(C#N)C1c1ccco1` (centres undefined), the cell count in test [1] was found to be 319. Also, the inhibition in test [1] is -1.2% (inactive); in test [3], -59.3% (inactive); in test [7] it was 15.7% (inactive); in test [8], 20.3% (inactive). The inhibition of aggregation in test [2] is 6.1% (inactive). Further, the results for the nuclei count in test [2] and in test [3] were 86.2% and 127%, respectively. The values for the fluorescence slope in test [4] and in test [6] were -0.39 (inactive) and 0.00489 (inactive), respectively. The NADPH fluorescence slope in test [5] is 3.3e-05 (inactive).
In the case of `CCCc1ccc(C(C)NC(=O)c2cnccn2)cc1` (centres undefined), the cell count in test [1] turned out to be 375. In addition, the inhibition is 0.4% (inactive) in test [1], 32.8% (inactive) in test [3], 15.6% (inactive) in test [7] and -1.82% (inactive) in test [8]. Also, in test [2], the inhibition of aggregation is -9.4% (inactive). The figures for the nuclei count in test [2] and in test [3] were 107% and 106%, respectively. In addition, the fluorescence slope was -0.484 (inactive) in test [4] and 0.00486 (inactive) in test [6]. In addition, in test [5], the NADPH fluorescence slope was -1.5e-05 (inactive).
As for `CCCCC(c1nnnn1CS(=O)(=O)c1ccc(C)cc1)N1CCN(c2ccccc2)CC1` (centres undefined), the cell count in test [1] came to 370. Moreover, the inhibition is 6.6% (inactive) in test [1], -47.5% (inactive) in test [3], 32% (inactive) in test [7] and 16.2% (inactive) in test [8]. The inhibition of aggregation in test [2] is -10.3% (inactive). Further, the nuclei count in test [2] was 100%; in test [3], 102%. Besides, the results for the fluorescence slope in test [4] and in test [6] were -0.46 (inactive) and 0.00637 (inactive), respectively. Also, in test [5], the NADPH fluorescence slope was -2.8e-05 (inactive).
On to `Cc1ccnc(NS(=O)(=O)c2ccc(N=CC3=C(O)CC(C)(C)CC3=O)cc2)n1`, for which the cell count in test [1] turned out to be 395. Besides, the inhibition in test [1] is 2.5% (inactive); in test [3], 7.7% (inactive); in test [7], 7.45% (inactive); in test [8] it was 1.62% (inactive). In test [2], the inhibition of aggregation is -9% (inactive). Moreover, the nuclei count was found to be 79.4% in test [2] and 110% in test [3]. Further, the values for the fluorescence slope in test [4] and in test [6] were -0.474 (inactive) and 0.00511 (inactive), respectively. Further, the NADPH fluorescence slope in test [5] was 9.9e-06 (inactive).
`Cc1ccc(NC(=O)C2CCCNC2=O)nc1` (centres undefined): in test [1], the cell count was found to be 265. Moreover, the inhibition was -2.2% (inactive) in test [1], -48.5% (inactive) in test [3], 2.07% (inactive) in test [7] and -1.11% (inactive) in test [8]. The inhibition of aggregation in test [2] is 5.8% (inactive). Besides, the results for the nuclei count in test [2] and in test [3] were 86.6% and 82.2%, respectively. Further, the fluorescence slope in test [4] was -0.448 (inactive); in test [6] it was 0.00534 (inactive). Besides, the NADPH fluorescence slope in test [5] is -4.9e-05 (inactive).
Take `O=C1c2oc3ccccc3c(=O)c2C(c2ccccn2)N1Cc1ccccc1` (centres undefined): in test [1], the cell count was found to be 440. For the same molecule, the inhibition in test [1] is -8.7% (inactive); in test [3], -49.4% (inactive); in test [7] it was -16.4% (inactive); in test [8] it was -22.3% (inactive). For the same molecule, in test [2], the inhibition of aggregation is 1.8% (inactive). For the same molecule, the nuclei count worked out at 106% in test [2] and 125% in test [3]. Moreover, the values for the fluorescence slope in test [4] and in test [6] were -0.563 (inactive) and 0.00477 (inactive), respectively. Besides, the NADPH fluorescence slope in test [5] was -9.3e-06 (inactive).
Consider `CCCC(C)C1C(C#N)=C(N)Oc2cc(C)oc(=O)c21` (centres undefined), for which the cell count in test [1] amounted to 396. In addition, the inhibition was -15.6% (inactive) in test [1], -185% (inactive) in test [3], 18.1% (inactive) in test [7] and 18.7% (inactive) in test [8]. Moreover, in test [2], the inhibition of aggregation was -2.4% (inactive). Moreover, the nuclei count amounted to 68.3% in test [2] and 134% in test [3]. Moreover, the fluorescence slope is -0.455 (inactive) in test [4] and 0.00507 (inactive) in test [6]. Besides, the NADPH fluorescence slope in test [5] is -9.5e-05 (inactive).
Take `CCOC(=O)c1c(C)oc2c1c(C=NCc1ccccn1)c(O)c1ccccc12`: the cell count in test [1] was 738. Moreover, the inhibition in test [1] is 4.7% (inactive); in test [3] it was -112% (inactive); in test [7], 8.4% (inactive); in test [8], 29.2% (inactive). The inhibition of aggregation in test [2] is 7.3% (inactive). Moreover, the values for the nuclei count in test [2] and in test [3] were 84.9% and 124%, respectively. Moreover, the results for the fluorescence slope in test [4] and in test [6] were -0.322 (inactive) and 0.00123 (inactive), respectively. Moreover, the NADPH fluorescence slope in test [5] was -2.5e-05 (inactive).
Turning to `COc1ccccc1CNC(=O)C1CCN(S(=O)(=O)N2CCCCC2)CC1`, the cell count in test [1] was 571. In addition, the inhibition in test [1] is -1.8% (inactive); in test [3], -44.6% (inactive); in test [7] it was 14% (inactive); in test [8], 21.7% (inactive). In addition, in test [2], the inhibition of aggregation is 4.5% (inactive). In addition, the values for the nuclei count in test [2] and in test [3] were 102% and 89.6%, respectively. In addition, the fluorescence slope was -0.426 (inactive) in test [4] and 0.00585 (inactive) in test [6]. Besides, the NADPH fluorescence slope in test [5] was -3.4e-05 (inactive).
For the molecule `Cc1ccc(-n2ncc3c(N4CCN(c5ccc(F)cc5)CC4)ncnc32)c(C)c1`, the cell count in test [1] amounted to 514. Also, the inhibition in test [1] is -6.8% (inactive); in test [3], 32.4% (inactive); in test [7], -19.8% (inactive); in test [8] it was -65.4% (inactive). Further, in test [2], the inhibition of aggregation is 4.6% (inactive). Also, the nuclei count in test [2] amounted to 83.4%; in test [3] it was 92.4%. The fluorescence slope in test [4] was -0.521 (inactive); in test [6], 0.00599 (inactive). The NADPH fluorescence slope in test [5] was -0.000115 (inactive).
For the molecule `COc1ccc(NC(=O)CCCN2C(=O)C3C4C=CC(C4)C3C2=O)c(OC)c1` (centres undefined), in test [1], the cell count worked out at 554. Besides, the inhibition is -1.8% (inactive) in test [1], 49.6% (inactive) in test [3], 9.13% (inactive) in test [7] and 20.8% (inactive) in test [8]. Moreover, the inhibition of aggregation in test [2] is 5.1% (inactive). Besides, the nuclei count in test [2] was 94.8%; in test [3] it was 62.2%. Moreover, the results for the fluorescence slope in test [4] and in test [6] were -0.554 (inactive) and 0.00549 (inactive), respectively. For the same molecule, the NADPH fluorescence slope in test [5] was -2.9e-05 (inactive).
